The source made the active and inactive calls. The rule behind the calls is not given here.
What follows are compounds tested on HepG2 (assay: Cytotoxicity against human HepG2 cells assessed as reduction in cell viability at 10 uM after 24 hrs by CCK8 assay).
Assay type: functional

Structure (SMILES) | Activity
COc1cc2c(cc1OC)C1Cc3ccc(OC)c(OC(=O)c4cccc(C)c4)c3CN1CC2 (centres undefined) | 84.3%
COc1ccc2c(c1OC(=O)C1CC1)CN1CCc3cc4c(cc3C1C2)OCO4 (centres undefined) | 90.7%
COc1ccc2c(c1OS(=O)(=O)c1c(C)cc(C)cc1C)CN1CCc3cc4c(cc3C1C2)OCO4 (centres undefined) | 80.7%
COc1cc2c(cc1OC)C1Cc3ccc(OC)c(OS(=O)(=O)c4cc(C)ccc4C)c3CN1CC2 (centres undefined) | 81.4%
C/C=C/C(=O)Oc1c(OC)ccc2c1CN1CCc3cc(OC)c(OC)cc3C1C2 (centres undefined) | 81.7%
CCS(=O)(=O)Oc1c(OC)ccc2c1CN1CCc3cc(OC)c(OC)cc3C1C2 (centres undefined) | 87.7%
COc1ccc2c(c1OC(=O)c1ccc(CCl)cc1)CN1CCc3cc4c(cc3C1C2)OCO4 (centres undefined) | 97.8%
COc1ccc2c(c1OS(=O)(=O)c1ccc(Cl)c([N+](=O)[O-])c1)CN1CCc3cc4c(cc3C1C2)OCO4 (centres undefined) | 93.4%
C=C(C)C(=O)Oc1c(OC)ccc2c1CN1CCc3cc(OC)c(OC)cc3C1C2 (centres undefined) | 95.4%
COc1ccc2c(c1OC(=O)c1ccco1)CN1CCc3cc4c(cc3C1C2)OCO4 (centres undefined) | 83.9%
CCOc1ccccc1C(=O)Oc1c(OC)ccc2c1CN1CCc3cc4c(cc3C1C2)OCO4 (centres undefined) | 96%
COc1cc2c(cc1OC)C1Cc3ccc(OC)c(OS(=O)(=O)c4ccc(Br)cc4)c3CN1CC2 (centres undefined) | 86.5%
CCOc1c(OC)ccc2c1CN1CCc3cc4c(cc3C1C2)OCO4 (centres undefined) | 87.7%
CCCC(CCC)C(=O)Oc1c(OC)ccc2c1CN1CCc3cc(OC)c(OC)cc3C1C2 (centres undefined) | 97.9%
COc1ccc2c(c1OC(=O)C13CC4CC(CC(C4)C1)C3)CN1CCc3cc4c(cc3C1C2)OCO4 (centres undefined) | 80.2%
COc1cc2c(cc1OC)C1Cc3ccc(OC)c(OC(=O)c4ccco4)c3CN1CC2 (centres undefined) | 80.9%
CCCS(=O)(=O)Oc1c(OC)ccc2c1CN1CCc3cc(OC)c(OC)cc3C1C2 (centres undefined) | 80.2%
COc1cc2c(cc1OC)C1Cc3ccc(OC)c(OS(=O)(=O)c4ccc(Cl)c([N+](=O)[O-])c4)c3CN1CC2 (centres undefined) | 94.7%
COc1cc2c(cc1OC)C1Cc3ccc(OC)c(OS(=O)(=O)c4ccc(F)cc4)c3CN1CC2 (centres undefined) | 93.4%
COc1cc2c(cc1OC)C1Cc3ccc(OC)c(OC(=O)c4ccc(F)cc4)c3CN1CC2 (centres undefined) | 95.1%
COc1cc2c(cc1OC)C1Cc3ccc(OC)c(OC(=O)C45CC6CC(CC(C6)C4)C5)c3CN1CC2 (centres undefined) | 99.3%
COc1ccc2c(c1OS(=O)(=O)c1ccccc1[N+](=O)[O-])CN1CCc3cc4c(cc3C1C2)OCO4 (centres undefined) | 88.8%
COc1cc2c(cc1OC)C1Cc3ccc(OC)c(OC(=O)c4ccc(CCl)cc4)c3CN1CC2 (centres undefined) | 88.3%

Structure (SMILES) | Activity
CCOc1ccccc1C(=O)Oc1c(OC)ccc2c1CN1CCc3cc(OC)c(OC)cc3C1C2 (centres undefined) | 84.6%
COc1cc2c(cc1OC)C1Cc3ccc(OC)c(OS(=O)(=O)c4ccccc4[N+](=O)[O-])c3CN1CC2 (centres undefined) | 84.8%
COc1cc2c(cc1OC)C1Cc3ccc(OC)c(OS(=O)(=O)c4c(C)cc(C)cc4C)c3CN1CC2 (centres undefined) | 73.3%
COc1cc2c(cc1OC)C1Cc3ccc(OC)c(OS(=O)(=O)c4cccs4)c3CN1CC2 (centres undefined) | 89.2%
CCCCOc1c(OC)ccc2c1CN1CCc3cc4c(cc3C1C2)OCO4 (centres undefined) | 98.1%
COc1cc2c(cc1OC)C1Cc3ccc(OC)c(OC(=O)c4cccc(Br)c4)c3CN1CC2 (centres undefined) | 80.2%
COc1cc2c(cc1OC)C1Cc3ccc(OC)c(OC(=O)C4CC4)c3CN1CC2 (centres undefined) | 91.2%
COc1ccc2c(c1OS(=O)(=O)c1ccc(F)cc1)CN1CCc3cc4c(cc3C1C2)OCO4 (centres undefined) | 86.8%
C/C=C/C(=O)Oc1c(OC)ccc2c1CN1CCc3cc4c(cc3C1C2)OCO4 (centres undefined) | 84.3%
COc1ccc2c(c1OS(=O)(=O)c1cccs1)CN1CCc3cc4c(cc3C1C2)OCO4 (centres undefined) | 93.4%
COc1ccc2c(c1OC(=O)c1cccc(C)c1)CN1CCc3cc4c(cc3C1C2)OCO4 (centres undefined) | 90.1%
COc1ccc2c(c1OC(=O)c1ccc(F)cc1)CN1CCc3cc4c(cc3C1C2)OCO4 (centres undefined) | 85.6%
COc1ccc2c(c1OC(=O)c1cccc(Br)c1)CN1CCc3cc4c(cc3C1C2)OCO4 (centres undefined) | 85%
CCCOc1c(OC)ccc2c1CN1CCc3cc4c(cc3C1C2)OCO4 (centres undefined) | 101.5%
COc1ccc2c(c1OC(=O)C1CCCCC1)CN1CCc3cc4c(cc3C1C2)OCO4 (centres undefined) | 90.7%
COc1cc2c(cc1OC)C1Cc3ccc(OC)c(OC(=O)C(C)(C)CCl)c3CN1CC2 (centres undefined) | 91.2%
COc1ccc2c(c1OS(=O)(=O)c1cc(C)ccc1C)CN1CCc3cc4c(cc3C1C2)OCO4 (centres undefined) | 84.5%
COc1ccc2c(c1OC(=O)C(C)(C)CCl)CN1CCc3cc4c(cc3C1C2)OCO4 (centres undefined) | 99.6%
COc1ccc2c(c1OS(=O)(=O)c1c(C(C)C)cc(C(C)C)cc1C(C)C)CN1CCc3cc4c(cc3C1C2)OCO4 (centres undefined) | 92.8%
COc1ccc2c(c1OCc1cc(F)ccc1F)CN1CCc3cc4c(cc3C1C2)OCO4 (centres undefined) | 87.7%
COc1cc2c(cc1OC)C1Cc3ccc(OC)c(OC(=O)C4CCCCC4)c3CN1CC2 (centres undefined) | 85.5%
COc1cc2c(cc1OC)C1Cc3ccc(OC)c(OS(=O)(=O)c4c(C(C)C)cc(C(C)C)cc4C(C)C)c3CN1CC2 (centres undefined) | 91.1%

Each compound was assayed on HepG2 (assay: Down regulation of intracellular TC level in human HepG2 cells at 10 uM measured after 24 hrs).
Assay type: functional, cell-based
Outline: (§1)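 HepG2 cells grown in six-well plates and exposed 24 h to compound at […]. Cells collected in PBS and sonicated (5 s on, 10 s off, 60 s total). Total cholesterol or triglyceride measured with a colorimetric determination kit.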

Structure (SMILES) | Activity
COc1cc2c(cc1OC)C1Cc3ccc(OC)c(OC(=O)C4CC4)c3CN1CC2 (centres undefined) | Active
CCCOc1c(OC)ccc2c1CN1CCc3cc4c(cc3C1C2)OCO4 (centres undefined) | Active
COc1ccc2c(c1OCc1ccc([N+](=O)[O-])cc1)CN1CCc3cc4c(cc3C1C2)OCO4 (centres undefined) | Active
COc1cc2c(cc1OC)C1Cc3ccc(OC)c(OS(=O)(=O)c4c(C(C)C)cc(C(C)C)cc4C(C)C)c3CN1CC2 (centres undefined) | Active

Each compound was assayed on HepG2 (assay: Down regulation of intracellular TG level in human HepG2 cells at 10 uM measured after 24 hrs).
Assay type: functional, cell-based
Outline: as §1

Structure (SMILES) | Activity
CCCCOc1c(OC)ccc2c1CN1CCc3cc4c(cc3C1C2)OCO4 (centres undefined) | Active
COc1cc2c(cc1OC)C1Cc3ccc(OC)c(OC(=O)C4CC4)c3CN1CC2 (centres undefined) | Active
CCCOc1c(OC)ccc2c1CN1CCc3cc4c(cc3C1C2)OCO4 (centres undefined) | Active
COc1ccc2c(c1OCc1ccc([N+](=O)[O-])cc1)CN1CCc3cc4c(cc3C1C2)OCO4 (centres undefined) | Active
COc1cc2c(cc1OC)C1Cc3ccc(OC)c(OS(=O)(=O)c4c(C(C)C)cc(C(C)C)cc4C(C)C)c3CN1CC2 (centres undefined) | Active

Reference: ChEMBL document CHEMBL4837214, “Design, synthesis, and biological evaluation of novel tetrahydroprotoberberine derivatives to reduce SREBPs expression for the treatment of hyperlipidemia” (Eur J Med Chem, 2021)
